Experimental data published in ChEMBL document CHEMBL4513216, “Probing the Open Global Health Chemical Diversity Library for Multistage-Active Starting Points for Next-Generation Antimalarials” (ACS Infect Dis, 2020).

Assay: Toxicity liver stage against HepG2, at 10uM
Assay type: cell-based
Set-up: test concentration 10 uM, cell line HepG2-A16-CD81EGFP
Conditions: human, HepG2-A16-CD81EGFP cells; read-out: INHIBITION
Procedure, shortened: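 Uninfected HepG2-A16-CD81EGFP cells, 3 × 10^3 per well, 1536-well, plated on prespotted compound at 10 μM final, parasite-free screening media added to match infected plates; puromycin 10 μM positive, DMSO 0.5% negative; run in parallel with 48 h PbLuc assay at 37 °C, 5% CO2; viability by CellTiter-Glo luminescence, normalized to controls.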

## CC(=O)N1CC2(CCCC2)c2ccccc21
  cytotoxicity at 10 µM: 0.83%

## C[C@@H](NC(=O)c1cccnc1)c1onc(-c2ccccc2)c1C(=O)O
  cytotoxicity at 10 µM: 10.1%

## Oc1ccc([C@H]2Oc3cc(O)cc(O)c3C[C@@H]2O)cc1
  cytotoxicity at 10 µM: 4.94%

## N#Cc1ccc(OC2CCN(C(=O)c3ccccc3Cl)CC2)nc1
  cytotoxicity at 10 µM: 3.93%

## CCN1C(=O)CCC12CCN(S(=O)(=O)c1ccc(C#N)cc1)CC2
  cytotoxicity at 10 µM: 1.82%

## COc1cccc(N2CC3(CCN(c4ccc(C)nn4)C3)CC2=O)c1 (centres undefined)
  cytotoxicity at 10 µM: 6.62%

## O=C(NCc1ccco1)[C@@]12CCO[C@@H]1CCN(Cc1nccs1)C2
  cytotoxicity at 10 µM: 14.6%

## CCN(C)c1ncnc2c1CCN(C(=O)N1CCOCC1)CC2
  cytotoxicity at 10 µM: 0.223%

## Cc1cc(C(=O)N2C[C@@H]3COC[C@]3(c3nnc(C)o3)C2)on1
  cytotoxicity at 10 µM: -0.505%

## Cc1occc1C(=O)N1CCn2cnc(COCC3CC3)c2C1
  cytotoxicity at 10 µM: -6.4%

## CN(C(=O)Cn1nc(-c2ccccc2F)ccc1=O)C1CCS(=O)(=O)C1 (centres undefined)
  cytotoxicity at 10 µM: 2.21%

## CC1=Nc2c(c(=O)[nH]n2C(C)C)C(c2ccccc2)S1 (centres undefined)
  cytotoxicity at 10 µM: 5.53%

## COc1ccc2nnc(CCCC(=O)NCCC3=CCCCC3)n2n1
  cytotoxicity at 10 µM: 2.73%

## CCc1ccc(NC(=O)c2cnc(N3CCN(C)CC3)nc2C)cc1
  cytotoxicity at 10 µM: -15%

## O=C1CC(c2ccco2)c2sc(C(=O)O)c(-c3ccccc3)c2N1 (centres undefined)
  cytotoxicity at 10 µM: 19.1%

## COCc1cncc2c1CCN(C(=O)c1ccc(C)o1)C2
  cytotoxicity at 10 µM: 0.388%

## CC(C)NC(=O)[C@@H]1CCO[C@@H]2CCN(c3ncccn3)C[C@H]21
  cytotoxicity at 10 µM: -7.6%

## COCCNC(=O)[C@@H]1CC[C@@H]2[C@@H](CCN2Cc2cnn(C)c2)O1
  cytotoxicity at 10 µM: -12.2%

## O=C(c1ccncc1F)N1CCN(CC2CC2)c2ncccc2C1
  cytotoxicity at 10 µM: 6.48%

## COc1ccc(N2CCN(C(=O)Cn3nc(C)c(Cl)c3C)CC2)cc1
  cytotoxicity at 10 µM: 1.58%

## CN(C)c1nccc(C2CN(c3cnccn3)CCO2)n1 (centres undefined)
  cytotoxicity at 10 µM: 7.95%

## Cc1nccc(CN2Cc3nccn3CC2c2ccccc2)n1 (centres undefined)
  cytotoxicity at 10 µM: 3.1%

## CN1CCOC(C)(C(=O)Nc2nc(C(C)(C)C)cs2)C1 (centres undefined)
  cytotoxicity at 10 µM: 6.52%

## Cc1nn(C)cc1S(=O)(=O)N[C@@H]1CCC[C@@H](n2ccnc2)[C@@H]1O
  cytotoxicity at 10 µM: 0.651%

## COc1cccc(CN2CCC(c3nn(CCN)c4nccnc34)C2)c1 (centres undefined)
  cytotoxicity at 10 µM: -24.7%

## CN(C)C(=O)CN1CCCC1c1nccnc1Nc1ccccn1 (centres undefined)
  cytotoxicity at 10 µM: -15%

## COC(=O)Nc1cccc(C(=O)N(C)Cc2cccc(O)c2)c1
  cytotoxicity at 10 µM: -5.88%

## CCN(CC)CCCNC(=O)Nc1c(C)cccc1C(C)C
  cytotoxicity at 10 µM: -0.847%

## NC(=O)c1ccc(NC2CCOC3(CCCC3)C2)nn1 (centres undefined)
  cytotoxicity at 10 µM: -3.13%

## COc1cccc(-c2n[nH]cc2CNC2CCCN(C)C2)c1 (centres undefined)
  cytotoxicity at 10 µM: -8.86%

## COC(=O)c1cc(CN2CCC(c3noc(C)n3)CC2)c(C)s1
  cytotoxicity at 10 µM: -7.12%

## Cc1ccc(CN(CC(=O)NCC2CCOC2)c2ccc(F)cc2)o1 (centres undefined)
  cytotoxicity at 10 µM: 9.83%

## COc1c(NS(=O)(=O)c2cc(C)ccc2C)c(C)nn1C
  cytotoxicity at 10 µM: 0.259%

## Cc1cc(CN(CC(N)=O)CC(C)C)no1
  cytotoxicity at 10 µM: 3.72%

## Cc1nc(-c2nnc[nH]2)sc1C(=O)N1CCCC(C(F)(F)F)C1 (centres undefined)
  cytotoxicity at 10 µM: 7.59%

## CN(C)c1cc(C(=O)Nc2ccccc2C(=O)NC(C)(C)C)ccn1
  cytotoxicity at 10 µM: 2.46%

## Cc1cc(CN2CCN(C(=O)c3ccc(=O)n(C)c3)CC2)no1
  cytotoxicity at 10 µM: -8.07%

## COC(=O)COc1nc(C(C)C)no1
  cytotoxicity at 10 µM: -6.22%

## C1CCC(CNC2CCCN(Cc3noc(C4CC4)n3)C2)C1 (centres undefined)
  cytotoxicity at 10 µM: -2.34%

## CN1CCCN(C(=O)NCc2ccccc2Cn2cncn2)CC1
  cytotoxicity at 10 µM: 3.58%

## Cc1nn(C(C)C)c(C)c1NC(=O)c1cccnc1
  cytotoxicity at 10 µM: -1.57%

## Cc1nc(C)n(CC2CN(CCCc3ccccc3)CCO2)n1 (centres undefined)
  cytotoxicity at 10 µM: 2.89%

## Cc1cccn2cc(CN3CCCC(O)C3)nc12 (centres undefined)
  cytotoxicity at 10 µM: 2.25%

## COC(=O)CN(C(=O)c1cc(C(C)C)no1)c1cccc(F)c1
  cytotoxicity at 10 µM: 11.3%

## Cc1cc(C)cc(OCCN(C)Cc2ccc(S(=O)(=O)N(C)C)o2)c1
  cytotoxicity at 10 µM: 8.2%

## CC(c1nc(C(C)(C)C)no1)S(=O)(=O)CC(=O)N(C)C (centres undefined)
  cytotoxicity at 10 µM: -0.0515%

## Cc1ccc2nc(CNc3ccccc3C(=O)NC3CC3)cn2c1
  cytotoxicity at 10 µM: 3.16%

## O=C(Cc1cccs1)NC1(C(=O)NCC2CC2)CCCC1
  cytotoxicity at 10 µM: 4.19%

## COc1c(C)cnc(CN(C)C2CCN(C3CCOCC3)CC2)c1C
  cytotoxicity at 10 µM: -17.7%

## CS(=O)(=O)Cc1nc(CN2CCOc3ccccc3C2)cs1
  cytotoxicity at 10 µM: 5.81%

## Cc1cnccc1NC(=O)CCc1ccsc1
  cytotoxicity at 10 µM: -3.51%

## Cc1cc(C2CCCN2C(=O)CN2CC3(CCNCC3)OC2=O)on1 (centres undefined)
  cytotoxicity at 10 µM: 16.4%

## CCn1nc(CC(C)C)cc1C(=O)NCCS(=O)(=O)N(C)C
  cytotoxicity at 10 µM: 11.2%

## CC(C)(C)c1ccn(C2(C(=O)O)CCN(c3ncccc3C#N)CC2)n1
  cytotoxicity at 10 µM: -7.6%

## CN(Cc1nccs1)c1nccc(N2CCN[C@H]3CS(=O)(=O)C[C@H]32)n1
  cytotoxicity at 10 µM: -5%

## CSc1nccc(N2CCC(=O)N(CC3CC3)C(C(C)C)C2)n1 (centres undefined)
  cytotoxicity at 10 µM: -2.02%

## NCC1CN(c2nc(-c3cccnc3)nc3c2CCNCC3)CCO1 (centres undefined)
  cytotoxicity at 10 µM: -17.6%

## c1ccc(CCN2CCN(C3CCOC4(CCOCC4)C3)CC2)nc1 (centres undefined)
  cytotoxicity at 10 µM: 2.1%

## c1cncc(C(Cn2cnnc2)N2CCOCC2)c1 (centres undefined)
  cytotoxicity at 10 µM: -5.11%

## CSc1ccc(-c2nc(CN3CCNCC3C)c(C)o2)cc1 (centres undefined)
  cytotoxicity at 10 µM: -5.58%

## CC(C)[C@@H]1CN(C(=O)CN(C)Cc2ccc(F)cc2)C[C@H]1C(=O)O
  cytotoxicity at 10 µM: 1.74%

## Nc1nc(CC(=O)N2CCCC(CCc3cccc(F)c3)C2)cc(=O)[nH]1 (centres undefined)
  cytotoxicity at 10 µM: -6.12%

## Cc1nonc1OCCNC(=O)COc1ccc(Cl)cc1Cl
  cytotoxicity at 10 µM: 3.95%

## Cc1n[nH]c(CCC(=O)N2CCOC(Cc3ccccc3)C2)c1C (centres undefined)
  cytotoxicity at 10 µM: -44.1%

## COCCn1ccnc1C1CCN(C(=O)CSc2nnc(C)s2)CC1
  cytotoxicity at 10 µM: 5.4%

## O=C(c1cc[nH]n1)N1CCC(c2nccn2Cc2ccncc2)CC1
  cytotoxicity at 10 µM: 0.216%

## Cn1ncc(NC(=O)Cn2ccc(-c3cccc(F)c3)n2)n1
  cytotoxicity at 10 µM: 1.73%

## Cc1n[nH]c(C)c1-c1cc(-c2ccc[nH]2)nc(N)c1C#N
  cytotoxicity at 10 µM: 12.4%

## Cc1cc(C[C@@H]2COC[C@@H]2NC(=O)CN2CCCC2)on1
  cytotoxicity at 10 µM: -30.2%

## COCc1cc(NCc2cc(F)ccc2F)n2nccc2n1
  cytotoxicity at 10 µM: -2.32%

## Cc1nc(CN2CCN(c3ccc4nncn4n3)C(C)C2)oc1C (centres undefined)
  cytotoxicity at 10 µM: -2.91%

## O=C(CCNC(=O)C1CCCC1)NCc1ccccc1Cn1ccnc1
  cytotoxicity at 10 µM: -2.74%

## Cn1ccnc1CN1CCN(CCOc2ccccc2F)CC1
  cytotoxicity at 10 µM: -10.9%

## O=C(NCCNc1ccccn1)Nc1cc(C(F)(F)F)c[nH]c1=O
  cytotoxicity at 10 µM: -16.5%

## O=C(NCCC1=CCCCC1)Nc1cc(C(F)(F)F)c[nH]c1=O
  cytotoxicity at 10 µM: -8.39%

## CC(NC(=O)CCCC(=O)c1cccs1)c1nnc2n1CCC2 (centres undefined)
  cytotoxicity at 10 µM: -10.2%

## CCc1n[nH]c(C2CN(C(=O)CCc3cscn3)CCO2)n1 (centres undefined)
  cytotoxicity at 10 µM: -8.42%

## Cc1nnc(N2CCOC(C)C2)c(C#N)c1C (centres undefined)
  cytotoxicity at 10 µM: -11.7%

## CC(C)c1cc(NC(=O)CN2CCn3c(nnc3C3CC3)C2)on1
  cytotoxicity at 10 µM: -14.1%

## Cc1ccc(-c2nc(CNCC3CN(C)CCO3)co2)c(C)c1 (centres undefined)
  cytotoxicity at 10 µM: -16.4%

## CCc1ccc(CNC(=O)N2CCN(Cc3cc(C)on3)CC2)s1
  cytotoxicity at 10 µM: -7.03%

## CCc1[nH]ncc1C(=O)N1CCCC(n2ccnc2C)C1 (centres undefined)
  cytotoxicity at 10 µM: -10.5%

## Cc1nn(C)c(C)c1C1CCCN1CC(=O)NCc1ccco1 (centres undefined)
  cytotoxicity at 10 µM: -12.4%

## O=C(COCCc1ccccc1)N1CCCC(n2cncn2)C1 (centres undefined)
  cytotoxicity at 10 µM: -27.8%

## CN(Cc1ccccn1)C1CCCN(c2cccnn2)C1 (centres undefined)
  cytotoxicity at 10 µM: -13.4%

## COc1cc(C(=O)N2CCCC(CNS(C)(=O)=O)C2)ccc1C (centres undefined)
  cytotoxicity at 10 µM: -21.6%

## Cc1nn(C)c(C)c1CC(=O)N1CCCC(n2cccn2)C1 (centres undefined)
  cytotoxicity at 10 µM: -13.7%

## Cc1csc(C2CCCN(C(=O)c3cc(Cl)c[nH]3)C2)n1 (centres undefined)
  cytotoxicity at 10 µM: -8.21%

## c1ccc(CCNC2CCc3ncnn3C2)nc1 (centres undefined)
  cytotoxicity at 10 µM: -4.03%

## Cc1ncc2c(n1)C1(CCN(C(=O)C3CC3)CC1)OCC2
  cytotoxicity at 10 µM: 6.02%

## Cc1cc(C)nc(N2CCN(Cc3nccn3C)CC2)n1
  cytotoxicity at 10 µM: -20.9%

## Fc1cccnc1O[C@@H]1CC[C@H]2[C@H]1OCCN2Cc1nccs1
  cytotoxicity at 10 µM: 4.93%

## O=C(c1cnccn1)N1CCO[C@H]2[C@H](OCc3cccnc3)CC[C@@H]21
  cytotoxicity at 10 µM: -9.45%

## CCc1nc2ccccc2c(=O)n1CC1(O)CCN(C(=O)COC)CC1
  cytotoxicity at 10 µM: -2.76%

## COCCC(=O)N1CCN(CC(C)C)c2nc(C)ccc2C1
  cytotoxicity at 10 µM: 11.3%

## CC(C)NC(=O)[C@H]1C[C@@H]2[C@@H](C1)OCCN2Cc1ccco1
  cytotoxicity at 10 µM: 4.08%

## C1CC(CO[C@@H]2CC[C@H]3[C@H]2OCCN3CC2CCOCC2)CCO1
  cytotoxicity at 10 µM: 13.7%

## N#Cc1ccc(C(=O)N2CCn3c(Cn4cccn4)cnc3C2)cc1
  cytotoxicity at 10 µM: 3.09%

## Cn1cc(CN2C[C@@H]3CN(Cc4ccoc4)CCO[C@@H]3C2)cn1
  cytotoxicity at 10 µM: 6.97%

## COc1ccc(CN2CCOC3(CCCN(C(C)=O)C3)C2)cc1 (centres undefined)
  cytotoxicity at 10 µM: 3.88%

## Fc1ccc(CN2CCOCC3(CCN(Cc4nccs4)C3)C2)cc1 (centres undefined)
  cytotoxicity at 10 µM: 4.23%

## O=C(CN1CCCC1=O)N1CCC(O)(Cn2ccc3ccncc32)CC1
  cytotoxicity at 10 µM: -5.55%

## O=C1CC[C@H]2[C@H](CCN2C(=O)C2CCOCC2)N1Cc1ccncc1
  cytotoxicity at 10 µM: -2.7%

## CO[C@H]1CCN(Cc2cnn(C)c2)[C@@H]2CN(Cc3ccncc3)C[C@H]12
  cytotoxicity at 10 µM: 2.29%

## O=C(N1CCCO1)[C@]12COC[C@H]1CN(Cc1nccs1)C2
  cytotoxicity at 10 µM: 9.31%

## Cc1ncc2c(c1C(=O)O)CCN(c1ncc(F)cn1)C2
  cytotoxicity at 10 µM: -2.19%

## COC(=O)c1cc(OCC2CCC2)cc(C(=O)NC2CCC(O)CC2)c1 (centres undefined)
  cytotoxicity at 10 µM: -14.2%

## Cc1ncc(CN2C[C@H]3CC(OCc4ccccc4)C[C@H]3C2)cn1 (some centres undefined)
  cytotoxicity at 10 µM: -24.3%

## CCOC(=O)Cn1c(=O)[nH]c2cn(-c3ccccc3)c(=O)n21
  cytotoxicity at 10 µM: 0.379%
